Laboratory results published in ChEMBL document CHEMBL3585281, “Antibacterial Labdane Diterpenoids from Vitex vestita” (2015).
≈ marks a conversion by molar mass, not a printed value.

Tests used:
Assay type in all cases: functional
[1] = system: Bacillus cereus; assay: Antibacterial activity against Bacillus cereus N258 after 18 hrs by agar dilution method; conditions: N258, 18 h
Method in brief: (§1)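 Agar-dilution MIC against Gram-positive strains. Compounds in DMSO, geometric dilutions giving final 100−0.75 mg/L in Mueller Hinton agar. Strains grown 18 h at 37 °C in trypticase soy broth, diluted in sterile water, spotted by Steers inoculator (about 1000 UFC/spot). Plates incubated 18 h at 37 °C; DMSO blank; ofloxacin positive control. MIC = lowest concentration with no visible growth.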

[2] = system: Listeria monocytogenes; assay: Antibacterial activity against Listeria monocytogenes CIP 103575 after 18 hrs by agar dilution method; conditions: CIP 103575, 18 h; method in brief: as §1
[3] = system: Staphylococcus epidermidis; assay: Antibacterial activity against Staphylococcus epidermidis CIP 53124 after 18 hrs by agar dilution method; conditions: CIP 53124, 18 h; method in brief: as §1
[4] = system: Enterococcus casseliflavus; assay: Antibacterial activity against Enterococcus casseliflavus N487 after 18 hrs by agar dilution method; conditions: N487, 18 h; method in brief: as §1
[5] = system: Enterococcus faecium; assay: Antibacterial activity against Enterococcus faecium N733 after 18 hrs by agar dilution method; conditions: N733, 18 h; method in brief: as §1
[6] = system: Enterococcus gallinarum; assay: Antibacterial activity against Enterococcus gallinarum N489 after 18 hrs by agar dilution method; conditions: N489, 18 h; method in brief: as §1
[7] = system: MRC5; assay: Cytotoxicity against human MRC5 cells assessed as growth inhibition at 10^-5 M after 72 hrs by MTS assay relative to control; conditions: MRC5, 72 h, read-out: GI
Method in brief: (§2)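 Cells from ATCC; HCT-116 grown in RPMI 1640 and MRC5 in DMEM, each with 10% FCS and 1% glutamine, 37 °C, 5% CO2. Seeded at 2.5 × 10^3 cells/well, cultured 24 h, then exposed to compounds at 1 and 10 μM final for 72 h. MTS read-out, absorbance 490 nm; percent index from treated/control OD490 × 100, three experiments.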

[8] = system: Staphylococcus aureus; assay: Antibacterial activity against Staphylococcus aureus CIP 53154 after 18 hrs by agar dilution method; conditions: CIP 53154, 18 h; method in brief: as §1
[9] = system: Corynebacterium striatum; assay: Antibacterial activity against Corynebacterium striatum N840 after 18 hrs by agar dilution method; conditions: N840, 18 h; method in brief: as §1
[10] = system: Enterococcus faecalis; assay: Antibacterial activity against Enterococcus faecalis N520 after 18 hrs by agar dilution method; conditions: N520, 18 h; method in brief: as §1
[11] = system: Staphylococcus saprophyticus; assay: Antibacterial activity against Staphylococcus saprophyticus E260 after 18 hrs by agar dilution method; conditions: E260, 18 h; method in brief: as §1
[12] = system: HCT-116; assay: Cytotoxicity against human HCT116 cells assessed as growth inhibition at 10^-5 M after 72 hrs by MTS assay relative to control; conditions: HCT-116, 72 h, read-out: GI; method in brief: as §2
[13] = system: Staphylococcus haemolyticus; assay: Antibacterial activity against Staphylococcus haemolyticus CIP 8156 after 18 hrs by agar dilution method; conditions: CIP 8156, 18 h; method in brief: as §1
[14] = system: Streptococcus agalactiae; assay: Antibacterial activity against Streptococcus agalactiae CIP 103227 after 18 hrs by agar dilution method; conditions: ATCC 13813, 18 h; method in brief: as §1
[15] = system: Enterococcus faecalis; assay: Antibacterial activity against Enterococcus faecalis CIP 104676 after 18 hrs by agar dilution method; conditions: CIP 104676, 18 h; method in brief: as §1
[16] = system: Enterococcus faecalis; assay: Antibacterial activity against Enterococcus faecalis CIP 103214 after 18 hrs by agar dilution method; conditions: CIP 103214, 18 h; method in brief: as §1
[17] = system: Listeria monocytogenes; assay: Antibacterial activity against Listeria monocytogenes N851 after 18 hrs by agar dilution method; conditions: N851, 18 h; method in brief: as §1
[18] = system: Enterococcus hirae; assay: Antibacterial activity against Enterococcus hirae CIP 5855 after 18 hrs by agar dilution method; conditions: CIP 5855, 18 h; method in brief: as §1
[19] = system: Staphylococcus aureus; assay: Antibacterial activity against Staphylococcus aureus CIP 483 after 18 hrs by agar dilution method; conditions: CIP 483, 18 h; method in brief: as §1
[20] = system: Enterococcus faecium; assay: Antibacterial activity against Enterococcus faecium CIP 103014 after 18 hrs by agar dilution method; conditions: CIP 103014, 18 h; method in brief: as §1
[21] = system: Listeria monocytogenes; assay: Antibacterial activity against Listeria monocytogenes N836 after 18 hrs by agar dilution method; conditions: N836, 18 h; method in brief: as §1
[22] = system: Staphylococcus aureus; assay: Antibacterial activity against Staphylococcus aureus ATCC 9144 oxford after 18 hrs by agar dilution method; method in brief: as §1
[23] = system: Staphylococcus aureus; assay: Antibacterial activity against Staphylococcus aureus CIP 5710 after 18 hrs by agar dilution method; conditions: CIP 5710, 18 h; method in brief: as §1
[24] = system: Enterococcus gallinarum; assay: Antibacterial activity against Enterococcus gallinarum N492 after 18 hrs by agar dilution method; conditions: N492, 18 h; method in brief: as §1
[25] = system: Staphylococcus aureus; assay: Antibacterial activity against Staphylococcus aureus ATCC 25923 after 18 hrs by agar dilution method; conditions: ATCC 25923, 18 h; method in brief: as §1
[26] = system: Enterococcus casseliflavus; assay: Antibacterial activity against Enterococcus casseliflavus CIP 103018 after 18 hrs by agar dilution method; conditions: CIP 103018, 18 h; method in brief: as §1
[27] = system: Enterococcus faecium; assay: Antibacterial activity against Enterococcus faecium N507 after 18 hrs by agar dilution method; conditions: N507, 18 h; method in brief: as §1
[28] = system: HCT-116; assay: Cytotoxicity against human HCT116 cells assessed as growth inhibition at 10^-6 M after 72 hrs by MTS assay relative to control; conditions: HCT-116, 72 h, read-out: GI; method in brief: as §2
[29] = system: MRC5; assay: Cytotoxicity against human MRC5 cells assessed as growth inhibition at 10^-6 M after 72 hrs by MTS assay relative to control; conditions: MRC5, 72 h, read-out: GI; method in brief: as §2
[30] = system: Enterococcus gallinarum; assay: Antibacterial activity against Enterococcus gallinarum CIP 105985 after 18 hrs by agar dilution method; conditions: CIP 105985, 18 h; method in brief: as §1
[31] = system: Enterococcus durans; assay: Antibacterial activity against Enterococcus durans CIP 104999 after 18 hrs by agar dilution method; conditions: CIP 104999, 18 h; method in brief: as §1
[32] = system: Enterococcus faecium; assay: Antibacterial activity against Enterococcus faecium N823 after 18 hrs by agar dilution method; conditions: N823, 18 h; method in brief: as §1
[33] = system: Bacillus cereus; assay: Antibacterial activity against Bacillus cereus N349 after 18 hrs by agar dilution method; conditions: N349, 18 h; method in brief: as §1
[34] = system: Staphylococcus intermedius; assay: Antibacterial activity against Staphylococcus intermedius N987 after 18 hrs by agar dilution method; conditions: N987, 18 h; method in brief: as §1
[35] = system: Mammaliicoccus sciuri; assay: Antibacterial activity against Staphylococcus sciuri N993 after 18 hrs by agar dilution method; conditions: N993, 18 h; method in brief: as §1
[36] = system: Bacillus spizizenii; assay: Antibacterial activity against Bacillus subtilis ATCC 6633 after 18 hrs by agar dilution method; conditions: ATCC 6633, 18 h; method in brief: as §1
[37] = system: Enterococcus faecalis; assay: Antibacterial activity against Enterococcus faecalis N518 after 18 hrs by agar dilution method; conditions: N518, 18 h; method in brief: as §1
[38] = system: Bacillus cereus; assay: Antibacterial activity against Bacillus cereus N190 after 18 hrs by agar dilution method; conditions: N190, 18 h; method in brief: as §1
[39] = system: Enterococcus faecium; assay: Antibacterial activity against Enterococcus faecium N490 after 18 hrs by agar dilution method; conditions: N490, 18 h; method in brief: as §1
[40] = system: Enterococcus faecium; assay: Antibacterial activity against Enterococcus faecium CIP 107387 after 18 hrs by agar dilution method; conditions: CIP 107387, 18 h; method in brief: as §1
[41] = system: Staphylococcus aureus; assay: Antibacterial activity against Staphylococcus aureus CIP 7625 after 18 hrs by agar dilution method; conditions: CIP 7625, 18 h; method in brief: as §1
[42] = system: Staphylococcus aureus; assay: Antibacterial activity against Staphylococcus aureus CIP 53156 after 18 hrs by agar dilution method; conditions: CIP 53156, 18 h; method in brief: as §1
[43] = system: Listeria monocytogenes; assay: Antibacterial activity against Listeria monocytogenes N783 after 18 hrs by agar dilution method; conditions: N783, 18 h; method in brief: as §1
[44] = system: Staphylococcus aureus; assay: Antibacterial activity against Staphylococcus aureus CRBIP 2121 after 18 hrs by agar dilution method; conditions: CRBIP 2121, 18 h; method in brief: as §1
[45] = system: Listeria innocua; assay: Antibacterial activity against Listeria innocua E044 after 18 hrs by agar dilution method; conditions: E044, 18 h; method in brief: as §1
[46] = system: Bacillus cereus; assay: Antibacterial activity against Bacillus cereus CIP 6624 after 18 hrs by agar dilution method; conditions: CIP 6624, 18 h; method in brief: as §1
[47] = system: Enterococcus faecalis; assay: Antibacterial activity against Enterococcus faecalis N491 after 18 hrs by agar dilution method; conditions: N491, 18 h; method in brief: as §1
[48] = system: Staphylococcus saprophyticus; assay: Antibacterial activity against Staphylococcus saprophyticus CIP 76125 after 18 hrs by agar dilution method; conditions: CIP 76125, 18 h; method in brief: as §1
[49] = system: Staphylococcus lugdunensis; assay: Antibacterial activity against Staphylococcus lugdunensis ATCC 43809 after 18 hrs by agar dilution method; conditions: ATCC 43809, 18 h; method in brief: as §1
[50] = system: Enterococcus avium; assay: Antibacterial activity against Enterococcus avium CIP 104053 after 18 hrs by agar dilution method; conditions: CIP 104053, 18 h; method in brief: as §1

`C=C(CC(=O)O)C(=O)C[C@H]1C(=C)CC[C@H]2C(C)(C)CCC[C@]12C` gave an MIC [1] of 50 µM (≈ 15.9 µg/mL), an MIC [2] of 158 µM (≈ 50.3 µg/mL) and an MIC [3] of 158 µM (≈ 50.3 µg/mL). The MIC [4] was > 158 µM, the MIC [5] was > 158 µM and the MIC [6] was 158 µM (≈ 50.3 µg/mL). The inhibition of growth at 10 µM [7] was 25%, the MIC [8] was 158 µM (≈ 50.3 µg/mL) and the MIC [9] was 158 µM (≈ 50.3 µg/mL). For the same compound, the MIC [10] was > 158 µM, the MIC [11] was 158 µM (≈ 50.3 µg/mL) and the inhibition of growth at 10 µM [12] was 46%. For the same compound, the MIC [13] was 158 µM (≈ 50.3 µg/mL), the MIC [14] was 100 µM (≈ 31.8 µg/mL) and the MIC [15] was > 158 µM. For the same compound, the MIC [16] was > 158 µM, the MIC [17] was 158 µM (≈ 50.3 µg/mL) and the MIC [18] was > 158 µM. The MIC [19] was 158 µM (≈ 50.3 µg/mL), the MIC [20] was > 158 µM and the MIC [21] was > 158 µM. The MIC [22] was 158 µM (≈ 50.3 µg/mL), the MIC [23] was 100 µM (≈ 31.8 µg/mL) and the MIC [24] was > 158 µM. The MIC [25] was 158 µM (≈ 50.3 µg/mL), the MIC [26] was > 158 µM and the MIC [27] was > 158 µM. The inhibition of growth at 1 µM [28] was 0%, the inhibition of growth at 1 µM [29] was 22% and the MIC [30] was > 158 µM. For the same compound, the MIC [31] was > 158 µM, the MIC [32] was > 158 µM and the MIC [33] was 50 µM (≈ 15.9 µg/mL). The MIC [34] was 100 µM (≈ 31.8 µg/mL), the MIC [35] was 158 µM (≈ 50.3 µg/mL) and the MIC [36] was 100 µM (≈ 31.8 µg/mL). For the same compound, the MIC [37] was > 158 µM, the MIC [38] was 25 µM (≈ 7.96 µg/mL) and the MIC [39] was 158 µM (≈ 50.3 µg/mL). The MIC [40] was > 158 µM, the MIC [41] was 158 µM (≈ 50.3 µg/mL) and the MIC [42] was 158 µM (≈ 50.3 µg/mL). The MIC [43] was 158 µM (≈ 50.3 µg/mL), the MIC [44] was 100 µM (≈ 31.8 µg/mL) and the MIC [45] was 158 µM (≈ 50.3 µg/mL). The MIC [46] was 50 µM (≈ 15.9 µg/mL), the MIC [47] was > 158 µM and the MIC [48] was 158 µM (≈ 50.3 µg/mL). For the same compound, the MIC [49] was 158 µM (≈ 50.3 µg/mL) and the MIC [50] was > 158 µM.
`C=C1C[C@@H](O)[C@H]2C(C)(C)CCC[C@]2(C)[C@H]1CCC1=CC(=O)OC1O` (some centres undefined) gave an inhibition of growth at 10 µM [7] of 28%, an inhibition of growth at 10 µM [12] of 38% and an inhibition of growth at 1 µM [28] of 0%. For the same compound, the inhibition of growth at 1 µM [29] was 5%.
